# Assay results as given in PMC4398657 (Bioorganic & medicinal chemistry, 2015).
# Marks after values point to notes of the source that are not given here.
# Assays:
# [1] = test system: wild-type E. coli (AB1157); assay: Checkerboard assay: minimum potentiation concentration; assay type: cell-based, Escherichia coli; conditions: potentiation of LVX and PIP, antibiotic not separated
# [2] = test system: outer membrane of E. coli strain deficient in AcrAB (HN1159); assay: Nitrocefin influx; assay type: cell-based, Escherichia coli
# [3] = test system: transmembrane proton gradient, E. coli NCM3722; assay: LacY permease-dependent uptake and accumulation of [3H]-TMG; assay type: cell-based, Escherichia coli; conditions: concentrations up to 20 µM
# Method in brief: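 Whole E. coli cells take up [methyl-³H] β-D-thiogalactopyranoside through the LacY permease, and accumulation depends on proton motive force. The tracer stock was 1 mCi/ml at a specific activity of 7 Ci/mmol. Accumulated radiolabel was measured in the presence of test compound to estimate disruption of the transmembrane proton gradient.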
# [4] = Murine liver microsome stability; assay type: in vitro ADME, mouse; conditions: % remaining after 60 min at 37 °C in the presence of NADPH; 25 µM compound
# Method in brief: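 Pooled mouse liver microsomes (0.5 mg/mL final) with test compound at 25 µM final, in 100 mM potassium phosphate pH 7.4 and 3 mM MgCl₂, with or without 2 mM NADPH (no-NADPH as control); 1 h at 37 °C; stopped with an equal volume of acetonitrile with 0.1% TFA. Value is the compound peak-area ratio of +NADPH to no-NADPH.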
# [5] = test system: AcrB (AcrAB-TolC in E. coli); assay: Cell-based assay of kinetic parameters; parameters: species or system Escherichia coli; conditions: manuscript in preparation
# [6] = test system: wild-type E. coli (AB1157); conditions: antibacterial activity of the EPI alone; cited from earlier work
smiles,measurement,setting,value
CC1(C)Cc2c(C#N)c(SCC(=O)c3ccccc3)nc(N3CCOCC3)c2CO1 [Compound 12c],EPI potency / MPC4 in words,[1],inactive
"CC1(C)Cc2c(C#N)c(SCC(O)c3ccccc3)nc(N3CCOCC3)c2CO1 (stereo not drawn) [Compound 12d, 6-(2-hydroxy-2-phenylethylthio)-5-cyano-3,3-dimethyl-8-morpholino-3,4-dihydro-1H-pyrano[3,4-c]pyridine]",EPI potency / MPC4 in words,[1],inactive
CC1(C)Cc2c(C#N)c(SCCC#N)nc(N3CCOCC3)c2CO1 [Compound 20a],EPI potency / MPC4 in words,[1],inactive
COc1cccc(CCSc2nc(N3CCOCC3)c3c(c2C#N)CC(C)(C)OC3)c1 [Compound 20f],rate of nitrocefin influx,[2],none of the compounds increased the rate of nitrocefin influx
same,inhibition of uptake and accumulation of 3H-TMG,[3],none of the analogs significantly inhibited uptake and accumulation
COCCN1CCN(c2nc(SCCc3ccc(OC)cc3)c(C#N)c3c2COC(C)(C)C3)CC1 [Compound 21f],inhibition of uptake and accumulation of 3H-TMG,[3],none of the analogs significantly inhibited uptake and accumulation
COCCN1CCN(c2nc(SCCc3ccc(OC)c(OC)c3)c(C#N)c3c2COC(C)(C)C3)CC1 [Compound 21g],inhibition of uptake and accumulation of 3H-TMG,[3],none of the analogs significantly inhibited uptake and accumulation
"CC(=O)Nc1ccc(CCSc2nc(N3CC(C)OC(C)C3)c3c(c2C#N)CC(C)(C)OC3)cc1 (stereo not drawn) [Compound 22f, 6-(4-acetamidophenethylthio)-5-cyano-3,3-dimethyl-8-(2,6-dimethyl-4-morpholino)-3,4-dihydro-1H-pyrano[3,4-c]pyridine]",MLMS,[4],0 ^* %
same,potency against AcrB relative to MBX2319,[5],at least 20 fold
"CC1CN(c2nc(SCCc3ccc(NC(=O)C(F)(F)F)cc3)c(C#N)c3c2COC(C)(C)C3)CC(C)O1 (stereo not drawn) [Compound 22g, 6-[4-(2,2,2-trifluoroacetamido)phenethylthio]-5-cyano-8-(2,6-dimethylmorpholino)-3,3-dimethyl-3,4-dihydro-1H-pyrano[3,4-c]pyridine]",MLMS,[4],0 ^* %
"C=CC(=O)Nc1ccc(CCSc2nc(N3CC(C)OC(C)C3)c3c(c2C#N)CC(C)(C)OC3)cc1 (stereo not drawn) [Compound 22i, 6-(4-acrylamidophenethylthio)-5-cyano-3,3-dimethyl-8-(2,6-dimethyl-4-morpholino)-3,4-dihydro-1H-pyrano[3,4-c]pyridine]",inhibition of uptake and accumulation of 3H-TMG,[3],none of the analogs significantly inhibited uptake and accumulation
same,EPI potency / MPC4 in words,[1],submicromolar
"CC1CN(c2nc(SCCc3ccc(NC(=N)N)cc3)c(C#N)c3c2COC(C)(C)C3)CC(C)O1 (stereo not drawn) [Compound 22k, 6-(4-guanidinophenethylthio)-5-cyano-3,3-dimethyl-8-(2,6-dimethyl-4-morpholino)-3,4-dihydro-1H-pyrano[3,4-c]pyridine]",inhibition of uptake and accumulation of 3H-TMG,[3],none of the analogs significantly inhibited uptake and accumulation
same,EPI potency / MPC4 in words,[1],submicromolar
"CC1(C)Cc2c(C#N)c(SCCc3ccccc3)nc(N3CCOCC3)c2CO1 [MBX2319, 3,3-dimethyl-5-cyano-8-morpholino-6-(phenethylthio)-3,4-dihydro-1H-pyrano[3,4-c]pyridine]",MIC,[6],≥ 100 µM
